Experimental data pooled from the literature.
Observed: metabolic stability
Matrix: liver microsomes

Structure (SMILES)	species	concentration	time	pH	compound remaining
N#Cc1ccc(C[C@@H](NC(=O)Nc2ccc(F)cc2)C(=O)NCC2(c3ccc(OC(F)(F)F)cc3)CC2)cc1	rat	10 µM	30 min	pH 7.4	> 80%
Cc1ccc2c(c1)nc(CCc1cccc3cccnc13)n2-c1ccccc1	rat	1.5 µM	30 min	–	0.13%
CC(C)NCC(O)COc1cccc2ccccc12 (stereo not shown)	male rat	1 µM	30 min	–	< 7%
Cc1ncsc1-c1ccc(CNC(=O)[C@@H]2C[C@@H](O)CN2C(=O)[C@@H](NC(=O)CCCCCCCCCCNC(=O)O[C@H]2C[C@@H](C)C=C3C=C[C@H](C)[C@H](CC[C@@H]4C[C@@H](O)CC(=O)O4)[C@H]32)C(C)(C)C)cc1	mouse	1 µM	15 min	pH 7.4	8.23%
O=C(Nc1ccc(S(=O)(=O)N2CCC(Cl)CC2)cc1)c1ccc([N+](=O)[O-])o1	mouse	1 µM	1 h	pH 7.4	0.02%
CS(=O)(=O)c1ccc(-c2cnc(N)c(-c3ccc(C(F)(F)F)nc3)c2)cc1	male rat	1 µM	30 min	–	97%
CCCn1nc(C(=O)N2CCCCC2)c2c1CCC(NCCN1CCCCC1)C2 (stereo not shown)	mouse	10 µM	1 h	–	54%
O=S(=O)(c1cccc2cccnc12)N1CC(c2nc(-c3ccc(F)cc3)no2)C1	mouse	–	10 min	–	74%
CCCn1nc(C(=O)N2CCCCC2)c2c1CCC(N(C)Cc1ccc(F)cc1)C2 (stereo not shown)	mouse	10 µM	1 h	–	0%
Cc1ccc2c(c1)nc(/C=C/c1cccc3cccnc13)n2-c1ccccc1	rat	1.5 µM	0 h	–	100%
